Assay results taken from ChEMBL document CHEMBL4304750, “Novel Anthraquinone Compounds Induce Cancer Cell Death through Paraptosis” (ACS Med Chem Lett, 2019).
The source made the active and inactive calls. No cut-off for these calls is given here.

Tests used:
SMMC-7721 [1] = test: Antiproliferative activity against human SMMC7721 assessed as reduction in cell viability incubated for 48 hrs by CCK-8 assay; format: functional, cell-based; details: SMMC-7721, 48 h
SMMC-7721 [2] = test: Induction of cytoplasmic vacuolation in human SMMC7721 cells assessed as increase in number of vacuoles formation with shrinked volume of vacuoles at 3 to 10 uM incubated for 48 hrs by inverted phase contrast microscopy; format: functional, cell-based
SMMC-7721 [3] = test: Induction of cell morphological changes in human SMMC7721 cells assessed as cell shrinkage at 3 to 10 uM incubated for 48 hrs by HE staining based light microscopy; format: functional
Procedure, shortened: (§1)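 Haematoxylin-eosin staining of SMMC-7721 cells after 48 h treatment, examined by light microscopy.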

SMMC-7721 [4] = test: Induction of cell morphological changes in human SMMC7721 cells assessed as cytoplasmic loss at 3 to 10 uM incubated for 48 hrs by H and E staining based light microscopy; format: functional; procedure, shortened: as §1
SMMC-7721 [5] = test: Induction of endoplasmic reticulum vacuolation in human SMMC7721 cells assessed as nuclei shrank and appearance of vacuoles surrounded by positive ER-specific markers at 3 to 5 uM incubated for 48 hrs by ER-tracker red and Hoechst 33342 staining based laser scanning confocal microscopy; format: functional, cell-based
SMMC-7721 [6] = test: Induction of endoplasmic reticulum vacuolation in human SMMC7721 cells assessed as increase in vacuole formation and entire ER cytoplasm occupied with vacuole with loss of cell contents at 3 to 5 uM incubated for 48 hrs by ER-tracker red and Hoechst 33342 staining based laser scanning confocal microscopy; format: functional
SMMC-7721 [7] = test: Induction of cell morphological changes in human SMMC7721 cells assessed as appearance of large vacuoles in cytoplasm at 5 uM incubated for 48 hrs by transmission electron microscopy; format: functional, cell-based
Procedure, shortened: (§2)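 SMMC-7721 cells incubated 48 h at 5 μM, alongside untreated control cells, then imaged by transmission electron microscopy. ER, mitochondria, Golgi, nucleus, membrane and autophagosomes/apoptotic bodies were inspected.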

SMMC-7721 [8] = test: Induction of endoplasmic reticulum vacuolation in human SMMC7721 cells assessed as vacuole derivatization by expansion and swelling of rough ER with vacuoles wrapped in monolayer membranes with loss of ER structure integrity at 5 uM incubated for 48 hrs by transmission electron microscopy; format: functional, cell-based; procedure, shortened: as §2
SMMC-7721 [9] = test: Induction of mitochondrial swelling, vacuoles and ridges disappearance and loss of mitochondrial and golgi apparatus structural integrity in human SMMC7721 cells at 5 uM incubated for 48 hrs by transmission electron microscopy; format: functional, cell-based; procedure, shortened: as §2
HepG2 [10] = test: Antiproliferative activity against human HepG2 cells assessed as reduction in cell viability incubated for 48 hrs by CCK-8 assay; format: functional, cell-based
CNE-2 [11] = test: Antiproliferative activity against human CNE2 cells assessed as reduction in cell viability incubated for 48 hrs by CCK-8 assay; format: functional, cell-based
SMMC-7721 [12] = test: Antiproliferative activity against human SMMC7721 cells assessed as decrease in cell viability incubated for 48 hrs by CCK-8 assay; format: functional, cell-based
Procedure, shortened: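 SMMC-7721 cells exposed 48 h to 3, 5 or 10 μM, then viability read by CCK-8 assay.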

SMMC-7721 [13] = test: Induction of apoptosis with PS translocation in human SMMC7721 cells at 3 to 10 uM incubated for 48 hrs by Annexin V-FITC and propidium iodide staining based flow cytometry; format: functional, cell-based
Procedure, shortened: (§3)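 After 48 h treatment, SMMC-7721 cells were collected, stained with annexin V-FITC plus PI, and analysed by flow cytometry for PS externalization/apoptotic fraction.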

SMMC-7721 [14] = test: Induction of apoptosis in human SMMC7721 cells assessed as viable cells with normal cell membrane at 10 uM incubated for 48 hrs by Annexin V-FITC and propidium iodide staining based flow cytometry; format: functional; procedure, shortened: as §3
SMMC-7721 [15] = test: Induction of cell cycle arrest in human SMMC7721 cells at 3 to 10 uM incubated for 48 hrs by propidium iodide staining based flow cytometry; format: functional
SMMC-7721 [16] = test: Effect on cleaved caspase 3 level in human SMMC7721 cells at antiproliferative IC60 incubated for 12 to 48 hrs by Western blot analysis; format: functional, cell-based
Procedure, shortened: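 SMMC-7721 cells were treated 12, 24 and 48 h, with cisplatin as apoptosis positive control. Extracts were immunoblotted for procaspase-3 and cleaved caspase-3, with β-actin as loading control.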

SMMC-7721 [17] = test: Induction of endoplasmic reticulum stress in human SMMC7721 cells assessed as increase in GRP78 expression at 3 uM by Western blot analysis; format: functional, cell-based; details: TDE = time-dependent effect
SMMC-7721 [18] = test: Increase in LC3-II/LC3-I expression ratio in human SMMC7721 cells at 3 uM incubated for 12 to 48 hrs by Western blot analysis; format: functional, cell-based
SMMC-7721 [19] = test: Inhibition of autophagosome formation in human SMMC7721 cells assessed as increase in p62 level at 3 uM incubated for 12 to 48 hrs by Western blot analysis; format: functional, cell-based
SMMC-7721 [20] = test: Induction of paraptosis in human SMMC7721 cells assessed as increase in GRP78 expression by Western blot analysis; format: functional, cell-based
SMMC-7721 [21] = test: Induction of paraptosis in human SMMC7721 cells assessed as increase in LC3-II/LC3-I expression ratio by Western blot analysis; format: functional, cell-based
SMMC-7721 [22] = test: Decrease in p62 expression level in human SMMC7721 cells by Western blot analysis; format: functional, cell-based
CNE [23] = test: Antiproliferative activity against human CNE1 cells assessed as reduction in cell viability incubated for 48 hrs by CCK-8 assay; format: functional, cell-based
CNE [24] = test: Induction of cell vacuole formation in human CNE1 cells at 5 uM incubated for 24 hrs by phase contrast microscopy; format: functional, cell-based
CNE-2 [25] = test: Induction of cell vacuole formation in human CNE2 cells at 5 uM incubated for 24 hrs by phase contrast microscopy; format: functional, cell-based
HepG2 [26] = test: Induction of cell vacuole formation in human HepG2 cells at 5 uM incubated for 24 hrs by phase contrast microscopy; format: functional, cell-based
CNE [27] = test: Induction of cell vacuole formation in human CNE1 cells at 3 to 5 uM incubated for 48 hrs by phase contrast microscopy; format: functional, cell-based
SMMC-7721 [28] = test: Induction of cell vacuole formation in human SMMC7721cells at 5 uM incubated for 24 hrs by phase contrast microscopy; format: functional, cell-based
CNE-2 [29] = test: Induction of cell vacuole formation in human CNE2 cells at 3 to 5 uM incubated for 48 hrs by phase contrast microscopy; format: functional, cell-based
HepG2 [30] = test: Induction of cell vacuole formation in human HepG2 cells at 3 to 5 uM incubated for 48 hrs by phase contrast microscopy; format: functional, cell-based
SMMC-7721 [31] = test: Induction of cell morphological changes in human SMMC7721 cells assessed as appearance of small vacuoles in cytoplasm at 5 uM incubated for 48 hrs by transmission electron microscopy; format: functional, cell-based; procedure, shortened: as §2
SMMC-7721 [32] = test: Induction of cell morphological changes in human SMMC7721 cells assessed as nuclear chromatin pyknosis at 3 to 10 uM incubated for 48 hrs by H and E staining based light microscopy; format: functional; procedure, shortened: as §1
SMMC-7721 [33] = test: Induction of cell morphological changes in human SMMC7721 cells assessed as change in cell membrane structure at 5 uM incubated for 48 hrs by transmission electron microscopy; format: functional, cell-based; procedure, shortened: as §2
SMMC-7721 [34] = test: Induction of cell morphological changes in human SMMC7721 cells assessed as appearance of concentrated nucleus at 5 uM incubated for 48 hrs by transmission electron microscopy; format: functional, cell-based; procedure, shortened: as §2
SMMC-7721 [35] = test: Induction of cell morphological changes in human SMMC7721 cells assessed as appearance of smaller nucleus at 5 uM incubated for 48 hrs by transmission electron microscopy; format: functional, cell-based; procedure, shortened: as §2
SMMC-7721 [36] = test: Induction of cell morphological changes in human SMMC7721 cells assessed as autophagosome formation at 5 uM incubated for 48 hrs by transmission electron microscopy; format: functional, cell-based; procedure, shortened: as §2
SMMC-7721 [37] = test: Induction of cell morphological changes in human SMMC7721 cells assessed as formation of apoptotic bodies at 5 uM incubated for 48 hrs by transmission electron microscopy; format: functional, cell-based; procedure, shortened: as §2
SMMC-7721 [38] = test: Induction of cell morphological changes in human SMMC7721 cells assessed as swelling of mitochondria at 5 uM incubated for 48 hrs by transmission electron microscopy; format: functional, cell-based; procedure, shortened: as §2
SMMC-7721 [39] = test: Induction of cell morphological changes in human SMMC7721 cells assessed as vacuole formation in mitochondria at 5 uM incubated for 48 hrs by transmission electron microscopy; format: functional, cell-based; procedure, shortened: as §2
SMMC-7721 [40] = test: Induction of cell morphological changes in human SMMC7721 cells assessed as appearance of ridges in mitochondria at 5 uM incubated for 48 hrs by transmission electron microscopy; format: functional, cell-based; procedure, shortened: as §2
CNE [41] = test: Antiproliferative activity against human CNE1 cells assessed as reduction in cell viability incubated for 48 hrs by MTT assay; format: functional, cell-based
CNE-2 [42] = test: Antiproliferative activity against human CNE2 cells assessed as reduction in cell viability incubated for 48 hrs by MTT assay; format: functional, cell-based
HepG2 [43] = test: Antiproliferative activity against human HepG2 cells assessed as reduction in cell viability incubated for 48 hrs by MTT assay; format: functional, cell-based
SMMC-7721 [44] = test: Antiproliferative activity against human SMMC7721 assessed as reduction in cell viability incubated for 48 hrs by MTT assay; format: functional, cell-based
SMMC-7721 [45] = test: Induction of cytoplasmic vacuolation in human SMMC7721 cells at 10 uM incubated for 48 hrs by phase contrast microscopy; format: functional, cell-based
SMMC-7721 [46] = test: Induction of cytoplasmic vacuolation in human SMMC7721 cells assessed as vacuolar cell formation and appearance of apoptotic cells at 3 to 10 uM incubated for 48 hrs by phase contrast microscopy; format: functional, cell-based

SMILES: O=C(NCCO)c1cc(OCc2ccccc2)c2c(c1)C(=O)c1cccc(OCc3ccccc3)c1C2=O
- IC50 (SMMC-7721 [1]): 1500 nM
- Activity (SMMC-7721 [2]): Active
- Activity (SMMC-7721 [3]): Active
- Activity (SMMC-7721 [4]): Active
- Activity (SMMC-7721 [5]): Active
- Activity (SMMC-7721 [6]): Active
- Activity (SMMC-7721 [7]): Active
- Activity (SMMC-7721 [8]): Active
- Activity (SMMC-7721 [9]): Active
- inhibition (HepG2 [10]): Active
- inhibition (CNE-2 [11]): Active
- inhibition (SMMC-7721 [12]): Dose-dependent effect
- Activity (SMMC-7721 [13]): inactive
- Activity (SMMC-7721 [14]): 22.42%
- Activity (SMMC-7721 [15]): inactive
- Activity (SMMC-7721 [16]): inactive
- Activity (SMMC-7721 [17]): Tde
- Activity (SMMC-7721 [18]): Active
- inhibition (SMMC-7721 [19]): Active
- Activity (SMMC-7721 [20]): Active
- Activity (SMMC-7721 [21]): Active
- inhibition (SMMC-7721 [22]): inactive
- inhibition (CNE [23]): Active
- Activity (CNE [24]): Active
- Activity (CNE-2 [25]): Active
- Activity (HepG2 [26]): Active
- Activity (CNE [27]): Active
- Activity (SMMC-7721 [28]): Active
- Activity (CNE-2 [29]): Active
- Activity (HepG2 [30]): Active
- Activity (SMMC-7721 [31]): Active
- Activity (SMMC-7721 [32]): Active
- Activity (SMMC-7721 [33]): inactive
- Activity (SMMC-7721 [34]): Active
- Activity (SMMC-7721 [35]): Active
- Activity (SMMC-7721 [36]): inactive
- Activity (SMMC-7721 [37]): inactive
- Activity (SMMC-7721 [38]): Active
- Activity (SMMC-7721 [39]): Active
- Activity (SMMC-7721 [40]): inactive

SMILES: O=C(O)c1cc(O)c2c(c1)C(=O)c1cccc(O)c1C2=O
- Activity (SMMC-7721 [20]): inactive
- Activity (SMMC-7721 [21]): inactive
- inhibition (SMMC-7721 [22]): inactive

SMILES: O=C1c2cccc(OCc3ccccc3)c2C(=O)c2c(OCc3ccccc3)cc(C(=O)N3CCN(CCO)CC3)cc21
- inhibition (CNE [41]): Active
- inhibition (CNE-2 [42]): Active
- inhibition (HepG2 [43]): Active
- inhibition (SMMC-7721 [44]): Active
- Activity (CNE [24]): Active
- Activity (CNE-2 [25]): Active
- Activity (HepG2 [26]): Active
- Activity (SMMC-7721 [28]): Active

SMILES: O=C(O)c1cc(OCc2ccccc2)c2c(c1)C(=O)c1cccc(OCc3ccccc3)c1C2=O
- Activity (SMMC-7721 [20]): Active
- Activity (SMMC-7721 [21]): inactive
- inhibition (SMMC-7721 [22]): inactive
- Activity (SMMC-7721 [45]): Active

SMILES: O=C(OCCN1CCCCC1)c1cc(OCc2ccccc2)c2c(c1)C(=O)c1cccc(OCc3ccccc3)c1C2=O
- Activity (SMMC-7721 [46]): Active
- Activity (SMMC-7721 [13]): Active
- inhibition (CNE [41]): Active
- inhibition (CNE-2 [42]): Active
- inhibition (HepG2 [43]): Active
- inhibition (SMMC-7721 [44]): Active
- Activity (CNE [24]): Active
- Activity (CNE-2 [25]): Active
- Activity (HepG2 [26]): Active
- Activity (SMMC-7721 [28]): Active
